{
  "source": "ChEMBL document CHEMBL3286260",
  "about": "“Guanidine-based α2-adrenoceptor ligands: Towards selective antagonist activity” (Eur J Med Chem, 2014)",
  "key": {"[1]": {"target": "T1, Alpha-2A adrenergic receptor (Homo sapiens) (UniProt P08913)", "T1 sequence (whole entry)": "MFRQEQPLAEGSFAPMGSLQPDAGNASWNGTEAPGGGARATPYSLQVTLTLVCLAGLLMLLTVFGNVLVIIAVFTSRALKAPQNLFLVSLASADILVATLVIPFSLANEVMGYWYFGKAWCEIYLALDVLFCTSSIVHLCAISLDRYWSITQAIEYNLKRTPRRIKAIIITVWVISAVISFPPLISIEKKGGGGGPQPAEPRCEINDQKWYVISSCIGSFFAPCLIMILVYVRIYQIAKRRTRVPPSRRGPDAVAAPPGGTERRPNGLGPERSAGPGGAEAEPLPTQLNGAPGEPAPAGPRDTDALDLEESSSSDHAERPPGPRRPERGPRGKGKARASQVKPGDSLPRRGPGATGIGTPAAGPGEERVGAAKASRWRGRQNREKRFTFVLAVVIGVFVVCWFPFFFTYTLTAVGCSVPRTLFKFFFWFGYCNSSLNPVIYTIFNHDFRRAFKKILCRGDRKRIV", "experiment": "Antagonist activity at alpha2-adrenergic receptor in prefrontal cortex of human brain assessed as effect on [35S]GTPgammaS binding after 120 mins by liquid scintillation spectrometric analysis", "type": "functional, tissue-based"}, "[2]": {"target": "T2, Alpha-2A adrenergic receptor (Homo sapiens, UniProt P08913)", "T2 sequence (P08913 whole entry)": "T1 sequence (whole entry)", "experiment": "Displacement of [3H]RX821002 from alpha2-adrenergic receptor in prefrontal cortex of human brain after 30 mins by liquid scintillation spectrometric analysis", "type": "tissue-based"}, "[3]": {"target": "T1, Alpha-2A adrenergic receptor (Homo sapiens)", "experiment": "Antagonist activity at alpha2-adrenergic receptor in prefrontal cortex of human brain assessed as increase in UK14304 EC50 for [35S]GTPgammaS binding after 120 mins by liquid scintillation spectrometric analysis", "type": "functional, tissue-based", "method_in_brief": "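Same [35S]GTPγS membrane assay (120 min, 30 °C, 0.5 nM radioligand, Mg/Na/GDP buffer pH 7.4). UK14304 concentration–response curves (10^-13 to 10^-4 M) run with or without test compound at 10^-5 M. Shift in agonist EC50 taken as the measure of antagonism. Bound label counted by liquid scintillation.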"}},
  "note": "pKi: −log10 of the molar value. Calls of active or inactive are those of the source. No cut-off for these calls is given here.",
  "data": [
    {"smiles": "N=C(NCCO)Nc1ccc2c(c1)OCO2", "values": [
      {"measurement": "Activity", "setting": "[1]", "value": "Active"},
      {"measurement": "pKi", "setting": "[2]", "value": 4.93}
    ]},
    {"smiles": "CN(C)c1ccc(/N=C(/N)NCc2ccco2)cc1", "values": [
      {"measurement": "Activity", "setting": "[3]", "value": "Active"},
      {"measurement": "Activity", "setting": "[1]", "value": "Active"},
      {"measurement": "pKi", "setting": "[2]", "value": 6.67}
    ]},
    {"smiles": "CCCNC(=N)Nc1ccc(NCC)cc1", "values": [
      {"measurement": "pKi", "setting": "[2]", "value": 5.08}
    ]},
    {"smiles": "CCOc1ccc(/N=C(/N)NCc2ccco2)cc1", "values": [
      {"measurement": "Activity", "setting": "[1]", "value": "Active"},
      {"measurement": "pKi", "setting": "[2]", "value": 5.83}
    ]},
    {"smiles": "CCOc1ccc(NC(=N)NCCO)cc1", "values": [
      {"measurement": "pKi", "setting": "[2]", "value": 4.72}
    ]},
    {"smiles": "CCOc1ccc(/N=C2/NCC(c3ccco3)N2)cc1", "note": "(centres undefined)", "values": [
      {"measurement": "pKi", "setting": "[2]", "value": 5.58}
    ]},
    {"smiles": "N=C(Nc1ccccc1)Nc1ccc2c(c1)OCO2", "values": [
      {"measurement": "pKi", "setting": "[2]", "value": 5.36}
    ]},
    {"smiles": "CN(C)c1ccc(NC(=N)Nc2ccccc2)cc1", "values": [
      {"measurement": "Activity", "setting": "[3]", "value": "Active"},
      {"measurement": "Activity", "setting": "[1]", "value": "Active"},
      {"measurement": "pKi", "setting": "[2]", "value": 6.41}
    ]},
    {"smiles": "COC1(C2=NCCN2)COc2ccccc2O1", "note": "(centres undefined)", "values": [
      {"measurement": "pKi", "setting": "[2]", "value": 8.72}
    ]},
    {"smiles": "N=C(NCc1ccco1)Nc1ccc2c(c1)OCO2", "values": [
      {"measurement": "Activity", "setting": "[1]", "value": "Active"},
      {"measurement": "pKi", "setting": "[2]", "value": 5.82}
    ]},
    {"smiles": "CCNc1ccc(/N=C2/NCC(C)N2)cc1", "note": "(centres undefined)", "values": [
      {"measurement": "pKi", "setting": "[2]", "value": 4.91}
    ]},
    {"smiles": "CCNc1ccc(/N=C(/N)NCc2ccco2)cc1", "values": [
      {"measurement": "Activity", "setting": "[1]", "value": "Active"},
      {"measurement": "pKi", "setting": "[2]", "value": 5.97}
    ]},
    {"smiles": "CCNc1ccc(NC(=N)NCCO)cc1", "values": [
      {"measurement": "pKi", "setting": "[2]", "value": 4.73}
    ]},
    {"smiles": "CCCNC(=N)Nc1ccc2c(c1)CCCC2", "values": [
      {"measurement": "Activity", "setting": "[1]", "value": "Active"},
      {"measurement": "pKi", "setting": "[2]", "value": 6.17}
    ]},
    {"smiles": "CCOc1ccc(/N=C2/NCC(C)N2)cc1", "note": "(centres undefined)", "values": [
      {"measurement": "pKi", "setting": "[2]", "value": 4.85}
    ]},
    {"smiles": "CCCNC(=N)Nc1ccc(OCC)cc1", "values": [
      {"measurement": "Activity", "setting": "[1]", "value": "Active"},
      {"measurement": "pKi", "setting": "[2]", "value": 5.37}
    ]},
    {"smiles": "CCOc1ccc(N=C2NCCN2)cc1", "values": [
      {"measurement": "Activity", "setting": "[3]", "value": "Active"},
      {"measurement": "Activity", "setting": "[1]", "value": "Active"},
      {"measurement": "pKi", "setting": "[2]", "value": 7.10}
    ]},
    {"smiles": "N=C(Nc1ccccc1)Nc1ccc2c(c1)CCCC2", "values": [
      {"measurement": "Activity", "setting": "[3]", "value": "Active"},
      {"measurement": "Activity", "setting": "[1]", "value": "Active"},
      {"measurement": "pKi", "setting": "[2]", "value": 6.58}
    ]},
    {"smiles": "CCOc1ccc(NC(=N)N)cc1", "values": [
      {"measurement": "Activity", "setting": "[3]", "value": "Active"},
      {"measurement": "Activity", "setting": "[1]", "value": "Active"},
      {"measurement": "pKi", "setting": "[2]", "value": 6.85}
    ]},
    {"smiles": "CC1CN/C(=N/c2ccc3c(c2)OCO3)N1", "note": "(centres undefined)", "values": [
      {"measurement": "pKi", "setting": "[2]", "value": 5.63}
    ]},
    {"smiles": "CC1CN/C(=N/c2ccc3c(c2)CCCC3)N1", "note": "(centres undefined)", "values": [
      {"measurement": "Activity", "setting": "[1]", "value": "Active"},
      {"measurement": "pKi", "setting": "[2]", "value": 6.00}
    ]},
    {"smiles": "CC1CN/C(=N/c2ccc(N(C)C)cc2)N1", "note": "(centres undefined)", "values": [
      {"measurement": "pKi", "setting": "[2]", "value": 5.48}
    ]},
    {"smiles": "N=C(NCc1ccco1)Nc1ccc2c(c1)CCCC2", "values": [
      {"measurement": "Activity", "setting": "[1]", "value": "Active"},
      {"measurement": "pKi", "setting": "[2]", "value": 6.29}
    ]},
    {"smiles": "c1coc(C2CN/C(=N/c3ccc4c(c3)CCCC4)N2)c1", "note": "(centres undefined)", "values": [
      {"measurement": "Activity", "setting": "[1]", "value": "Active"},
      {"measurement": "pKi", "setting": "[2]", "value": 6.16}
    ]},
    {"smiles": "CN(C)c1ccc(/N=C2/NCC(c3ccco3)N2)cc1", "note": "(centres undefined)", "values": [
      {"measurement": "pKi", "setting": "[2]", "value": 5.88}
    ]},
    {"smiles": "N=C(NCCO)Nc1ccc2c(c1)CCCC2", "values": [
      {"measurement": "pKi", "setting": "[2]", "value": 5.76}
    ]},
    {"smiles": "CCNc1ccc(/N=C2/NCC(c3ccco3)N2)cc1", "note": "(centres undefined)", "values": [
      {"measurement": "pKi", "setting": "[2]", "value": 5.66}
    ]},
    {"smiles": "CCCNC(=N)Nc1ccc(N(C)C)cc1", "values": [
      {"measurement": "Activity", "setting": "[1]", "value": "Active"},
      {"measurement": "pKi", "setting": "[2]", "value": 5.95}
    ]},
    {"smiles": "c1coc(C2CN/C(=N/c3ccc4c(c3)OCO4)N2)c1", "note": "(centres undefined)", "values": [
      {"measurement": "pKi", "setting": "[2]", "value": 5.77}
    ]},
    {"smiles": "CCNc1ccc(NC(=N)Nc2ccccc2)cc1", "values": [
      {"measurement": "pKi", "setting": "[2]", "value": 5.31}
    ]},
    {"smiles": "CCCNC(=N)Nc1ccc2c(c1)OCO2", "values": [
      {"measurement": "pKi", "setting": "[2]", "value": 4.82}
    ]},
    {"smiles": "CN(C)c1ccc(NC(=N)NCCO)cc1", "values": [
      {"measurement": "Activity", "setting": "[1]", "value": "Active"},
      {"measurement": "pKi", "setting": "[2]", "value": 5.73}
    ]},
    {"smiles": "CCOc1ccc(NC(=N)Nc2ccccc2)cc1", "values": [
      {"measurement": "pKi", "setting": "[2]", "value": 5.65}
    ]}
  ]
}
